Test results as given in ChEMBL document CHEMBL1145806, “Discovery and structural modification of inhibitors of methionine aminopeptidases from Escherichia coli and Saccharomyces cerevisiae” (J Med Chem, 2003).
In brackets after ≈: the same amount, converted by molar mass.

How the values were obtained:
[1] = target: T1, Methionine aminopeptidase 1 (Saccharomyces cerevisiae S288c, UniProt Q01662); assay: Inhibitory activity against type I methionine aminopeptidase from Saccharomyces cerevisiae
T1 sequence (Q01662 whole entry): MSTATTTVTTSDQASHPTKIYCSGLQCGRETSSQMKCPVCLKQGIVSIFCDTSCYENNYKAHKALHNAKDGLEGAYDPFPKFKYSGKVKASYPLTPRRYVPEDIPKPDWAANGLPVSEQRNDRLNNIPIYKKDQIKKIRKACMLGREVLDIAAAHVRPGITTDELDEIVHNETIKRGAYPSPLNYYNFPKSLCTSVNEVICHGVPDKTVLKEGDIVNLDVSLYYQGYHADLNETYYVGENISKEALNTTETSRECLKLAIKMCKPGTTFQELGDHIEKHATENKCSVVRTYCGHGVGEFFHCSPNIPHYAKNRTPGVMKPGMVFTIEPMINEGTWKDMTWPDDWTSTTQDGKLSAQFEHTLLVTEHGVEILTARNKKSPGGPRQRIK
Summary of the method: (§1)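 Co(II)-activated enzyme: preincubated 30 min in 25 mM HEPES pH 7.5, 150 mM KCl, 15 mM methionine, 500 μM CoCl2. Chromogenic assay in 50 mM MOPS pH 7.0 with 1 mM DTNB and 100 μM thiopeptolide Met-S-Gly-Phe-OH. Final enzyme was 150 nM for EcMetAP1 and 330 nM for ScMetAP1. Hydrolysis read at 412 nm for 60 s. IC50 from inhibitor dilutions, […].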

[2] = test system: Escherichia coli; assay: Selectivity of inhibitory activity of Methionine aminopeptidase 1 from Escherichia coli to Methionine aminopeptidase 1 from Saccharomyces cerevisiae
[3] = target: T2, Methionine aminopeptidase (Escherichia coli K-12, UniProt P0AE18); assay: Inhibitory activity against Methionine aminopeptidase 1 from Escherichia coli; summary of the method: as §1
T2 sequence (P0AE18 whole entry): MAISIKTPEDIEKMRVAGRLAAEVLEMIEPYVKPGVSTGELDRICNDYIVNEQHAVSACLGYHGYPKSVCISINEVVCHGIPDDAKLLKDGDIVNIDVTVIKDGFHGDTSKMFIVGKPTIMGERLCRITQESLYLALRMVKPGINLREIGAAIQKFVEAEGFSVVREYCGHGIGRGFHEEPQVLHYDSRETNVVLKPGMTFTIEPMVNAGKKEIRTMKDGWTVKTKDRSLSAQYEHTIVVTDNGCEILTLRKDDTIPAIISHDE

[4] = test system: Escherichia coli; assay: Antibacterial activity against enteropathogenic Escherichia coli ATCC 25922 was determined after 24 hr; format: functional; conditions: ATCC 25922, 24 h
[5] = test system: Pseudomonas aeruginosa; assay: Antibacterial activity against Pseudomonas aeruginosa ATCC 27853 was determined after 24 hr; format: functional; conditions: ATCC 27853, 24 h
[6] = test system: Staphylococcus aureus; assay: Antibacterial activity against Staphylococcus aureus ATCC 25923 was determined after 24 hr; format: functional; conditions: ATCC 25923, 24 h

O=C(Nc1cccnc1C(=O)Nc1nccs1)c1cccc(F)c1
IC50 [1]: > 100000 nM
Ratio [2]: < 0.0071
IC50 [3]: 710 nM

COc1ccccc1C(=O)Oc1cccnc1C(=O)Nc1nccs1
IC50 [1]: 550 nM
Ratio [2]: 3.1
IC50 [3]: 1700 nM

CC(C)=CC(=O)Oc1cccnc1C(=O)Nc1nccs1
IC50 [1]: 490 nM
Ratio [2]: 5.3
IC50 [3]: 2600 nM

Nc1cccnc1C(=O)Nc1nccs1
IC50 [1]: 32800 nM
Ratio [2]: 0.052
IC50 [3]: 1700 nM

COc1ccccc1/C=C/C(=O)Oc1cccnc1C(=O)Nc1nccs1
IC50 [1]: 9900 nM
Ratio [2]: 0.21
IC50 [3]: 2100 nM

O=C(Nc1nccs1)c1ncccc1O
IC50 [1]: 4860 nM
Ratio [2]: 0.38
IC50 [3]: 1870 nM

O=C(Nc1cccnc1C(=O)Nc1nccs1)c1ccccc1
IC50 [1]: > 100000 nM
Ratio [2]: < 0.0089
IC50 [3]: 890 nM

COc1cccc(C(=O)Oc2cccnc2C(=O)Nc2nccs2)c1[N+](=O)[O-]
IC50 [1]: 3020 nM
Ratio [2]: 0.56
IC50 [3]: 1700 nM

C=C(C)CC(=O)Nc1cccnc1C(=O)Nc1nccs1
IC50 [1]: 4670 nM
Ratio [2]: 0.032
IC50 [3]: 150 nM

O=C(Oc1cccnc1C(=O)Nc1nccs1)c1ccccc1[N+](=O)[O-]
IC50 [1]: > 100000 nM
Ratio [2]: < 0.021
IC50 [3]: 2100 nM

O=C(Nc1nccs1)c1ncccc1NC(=O)C(F)(F)F
IC50 [1]: 4920 nM
Ratio [2]: 0.069
IC50 [3]: 340 nM

CO[C@@H]1[C@H](OC(=O)/C=C/C=C/C=C/C=C/C(=O)O)CC[C@]2(CO2)[C@H]1[C@@]1(C)O[C@@H]1CC=C(C)C [FUMAGILLIN]
IC50 [1]: > 100000 nM
IC50 [3]: > 100000 nM

CC(C)=CC(=O)Nc1cccnc1C(=O)Nc1nccs1
IC50 [1]: 770 nM
Ratio [2]: 0.29
IC50 [3]: 220 nM

CC(=O)Oc1ccccc1C(=O)Oc1cccnc1C(=O)Nc1nccs1
IC50 [1]: 15000 nM
Ratio [2]: 0.11
IC50 [3]: 1600 nM

CC(C)(C)OC(=O)Nc1cccnc1C(=O)Nc1nccs1
IC50 [1]: 3350 nM
Ratio [2]: 0.054
IC50 [3]: 180 nM

CC(C)(C)C(=O)Nc1cccnc1C(=O)Nc1nccs1
IC50 [1]: 340 nM
Ratio [2]: 1.59
IC50 [3]: 540 nM

O=C(Nc1nccs1)c1ncccc1NC(=O)C1CCCCC1
IC50 [1]: > 100000 nM
Ratio [2]: < 0.0087
IC50 [3]: 870 nM

C/C=C(\C)C(=O)Oc1cccnc1C(=O)Nc1nccs1
IC50 [1]: 390 nM
Ratio [2]: 11
IC50 [3]: 4400 nM

CCCCCC(=O)Nc1cccnc1C(=O)Nc1nccs1
IC50 [1]: 620 nM
Ratio [2]: 0.61
IC50 [3]: 380 nM

O=C(Oc1cccnc1C(=O)Nc1nccs1)c1ccc(F)c(Br)c1
IC50 [1]: 3400 nM
Ratio [2]: 0.74
IC50 [3]: 2500 nM

O=C(Nc1cccnc1C(=O)Nc1nccs1)c1ccc(F)cc1
IC50 [1]: > 100000 nM
Ratio [2]: < 0.0136
IC50 [3]: 1360 nM

O=C(Cc1ccccc1)Nc1cccnc1C(=O)Nc1nccs1
IC50 [1]: 820 nM
Ratio [2]: 0.49
IC50 [3]: 400 nM

O=C(Nc1nccs1)c1ncccc1OC(=O)C1CCCCC1
IC50 [1]: 320 nM
Ratio [2]: 7.5
IC50 [3]: 2390 nM

O=CNc1cccnc1C(=O)Nc1nccs1
MIC [4]: 125 µg/mL (≈ 503 µM)
IC50 [1]: 320 nM
Ratio [2]: 1
MIC [5]: 500 µg/mL (≈ 2010 µM)
MIC [6]: 62.5 µg/mL (≈ 252 µM)
IC50 [3]: 330 nM

O=C(Oc1cccnc1C(=O)Nc1nccs1)c1ccccc1
IC50 [1]: 1030 nM
Ratio [2]: 1.2
IC50 [3]: 1220 nM

O=C(Oc1cccnc1C(=O)Nc1nccs1)c1cccc(F)c1
IC50 [1]: > 100000 nM
Ratio [2]: < 0.0095
IC50 [3]: 950 nM

O=C(Oc1cccnc1C(=O)Nc1nccs1)c1ccccc1F
IC50 [1]: 16000 nM
Ratio [2]: 0.052
IC50 [3]: 830 nM

O=C(Oc1cccnc1C(=O)Nc1nccs1)c1cccc([N+](=O)[O-])c1
IC50 [1]: > 100000 nM
Ratio [2]: < 0.006
IC50 [3]: 600 nM

C/C=C(\C)C(=O)Nc1cccnc1C(=O)Nc1nccs1
IC50 [1]: 10900 nM
Ratio [2]: 0.026
IC50 [3]: 280 nM

CCCCCC(=O)Oc1cccnc1C(=O)Nc1nccs1
IC50 [1]: 1740 nM
Ratio [2]: 0.59
IC50 [3]: 1020 nM

O=C(Oc1cccnc1C(=O)Nc1nccs1)c1ccc(F)cc1
IC50 [1]: 62000 nM
Ratio [2]: 0.018
IC50 [3]: 1100 nM

O=C(Oc1cccnc1C(=O)Nc1nccs1)c1ccccc1I
IC50 [1]: 890 nM
Ratio [2]: 1.5
IC50 [3]: 1300 nM

CC(C)=CCCC(=O)Nc1cccnc1C(=O)Nc1nccs1
IC50 [1]: 310 nM
Ratio [2]: 2
IC50 [3]: 610 nM

CC(C)(C)C(=O)Oc1cccnc1C(=O)Nc1nccs1
IC50 [1]: 780 nM
Ratio [2]: 0.87
IC50 [3]: 680 nM

O=C(Nc1cccnc1C(=O)Nc1nccs1)c1ccccc1F
MIC [4]: 250 µg/mL (≈ 730 µM)
IC50 [1]: > 100000 nM
Ratio [2]: < 0.0028
MIC [5]: 250 µg/mL (≈ 730 µM)
MIC [6]: 15.6 µg/mL (≈ 45.6 µM)
IC50 [3]: 280 nM

C=CCC(=O)Nc1cccnc1C(=O)Nc1nccs1
MIC [4]: 125 µg/mL (≈ 434 µM)
IC50 [1]: 380 nM
Ratio [2]: 0.34
MIC [5]: 500 µg/mL (≈ 1730 µM)
MIC [6]: 62.5 µg/mL (≈ 217 µM)
IC50 [3]: 130 nM

O=C(Nc1nccs1)c1ccccn1
MIC [4]: 12.5 µg/mL (≈ 60.9 µM)
IC50 [1]: 7000 nM
Ratio [2]: 0.71
MIC [5]: 250 µg/mL (≈ 1220 µM)
MIC [6]: 2 µg/mL (≈ 9.74 µM)
IC50 [3]: 5000 nM

CC(C)=CCC(=O)Nc1cccnc1C(=O)Nc1nccs1
IC50 [1]: 140 nM
Ratio [2]: 1.71
IC50 [3]: 240 nM

CC(C)COC(=O)Nc1cccnc1C(=O)Nc1nccs1
IC50 [1]: 53700 nM
Ratio [2]: 0.036
IC50 [3]: 1920 nM

CCC(=O)Nc1cccnc1C(=O)Nc1nccs1
IC50 [1]: 350 nM
Ratio [2]: 0.74
IC50 [3]: 260 nM

CCC(=O)Oc1cccnc1C(=O)Nc1nccs1
MIC [4]: 250 µg/mL (≈ 902 µM)
IC50 [1]: 380 nM
Ratio [2]: 14
MIC [5]: 500 µg/mL (≈ 1800 µM)
MIC [6]: 125 µg/mL (≈ 451 µM)
IC50 [3]: 5400 nM

O=C(Cc1ccccc1)Oc1cccnc1C(=O)Nc1nccs1
IC50 [1]: 200 nM
Ratio [2]: 2.7
IC50 [3]: 540 nM

CCCC[C@@H](N)[C@H](O)C(=O)N[C@@H](C)C(=O)N[C@@H](CC(C)C)C(=O)OC
IC50 [1]: 95100 nM
IC50 [3]: 22900 nM
